Calls of active or inactive are those of the source. The calls are words filed in the database; no cut-off is given here.

Consider 1 compound from ChEMBL document CHEMBL3865807, “Syntheses and photodynamic activity of some glucose-conjugated BODIPY dyes” (Eur J Med Chem, 2016).

Series [1] in a line: Drug uptake in human A549 cells assessed as mean fluorescence intensity at 2.5 uM after 8 hrs by flow cytometry (reference value: 5.4 +/- 1.5). To be noted: a549, 8 h. The format is ADME, cell-based.
Series [2] can be described thus: Drug uptake in human L-132 cells assessed as mean fluorescence intensity at 2.5 uM after 4 hrs by flow cytometry (reference value: 4.6 +/- 1.2). The format is ADME, cell-based. Particulars: l132, 4 h.
Series [3] can be described thus: Cytotoxicity against human A549 cells assessed as decrease in cell viability up to 200 uM after 48 hrs under dark condition by MTT assay. Type of series: toxicity, cell-based. To be noted: a549, 48 h. The procedure, abridged:
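Dark toxicity: A549 cells treated as in the MTT protocol (1 h compound exposure, serum-free medium, washed) with no light, then assessed at 48 h by MTT (0.5 mg/mL, 6 h, formazan in HCl/SDS, A550).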

A short description of series [4]: Cell cycle arrest in human A549 cells assessed as accumulation at subG1 phase at 2.5 uM preincubated for 1 hr followed by 0.77 mW/cm2 white light irradiation for 80 mins measured after 24 hrs by propidium iodide staining based flow cytometry (reference value: 8.2 +/- 1.1%). Type of series: functional.
A short description of series [5]: Drug uptake in human A549 cells assessed as mean fluorescence intensity at 2.5 uM after 16 hrs by flow cytometry (reference value: 5.4 +/- 1.5). The format is ADME, cell-based. To be noted: a549, 16 h.
Series [6] is described as follows: Drug uptake in human A549 cells assessed as mean fluorescence intensity at 2.5 uM after 24 hrs by flow cytometry (reference value: 5.4 +/- 1.5). Type of series: ADME, cell-based. Particulars: a549, 24 h.
Series [7] is described as follows: Cell cycle arrest in human A549 cells assessed as accumulation at subG1 phase at 2.5 uM preincubated for 1 hr followed by 0.77 mW/cm2 white light irradiation for 80 mins measured after 24 hrs in presence of 5 mM of NAC by propidium iodide staining based flow cytometry (reference value: 8.2 +/- 1.1%). Type of series: functional.
The nature of series [8]: Photocytotoxicity against human WI38 cells at 50 uM using 0.77 mW/cm2 white light irradiation by MTT assay. The format is toxicity, cell-based. Particulars: wi-38, 50 µM.
In series [9] the test system is A549. The series is described as follows: Photocytotoxicity in human A549 cells assessed as decrease in cell survival at 2.5 uM preincubated for 1 hr followed by 0.77 mW/cm2 white light irradiation for 80 mins measured after 24 hrs in presence of caspase 9 inhibitor Z-LEHD-FMK by MTT assay. The format is functional, cell-based. Put shortly:
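Cells pre-incubated 1 h with caspase-9 inhibitor Z-LEHD-FMK (20 µM), then compound 2.5 µM for 1 h and light 80 min (0.77 mW/cm²); viability at 24 h by MTT; five replicates, mean ± SEM.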

In series [10] the test system is A549. As to the kind of experiment: Induction of morphological changes in human A549 cells assessed as increase in floating cells without adhering ability up to 2.5 uM preincubated for 1 hr followed by 0.77 mW/cm2 white light irradiation for 80 mins measured after 24 hrs by phase contrast microscopy. The format is functional, cell-based. The procedure, abridged:
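A549 cells (1×10^5/well) on coverslips given vehicle (0.1% DMSO) or compound (0.625, 1.25, 2.5 µM) for 1 h, then irradiated 80 min (0.77 mW/cm²); kept 24 h in regular medium and examined unstained by phase-contrast microscopy (40× objective); representative fields imaged; experiments done three times.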

Series [11] is described as follows: Induction of apoptosis in human A549 cells assessed as accumulation at subG1 phase up to 50 uM measured after 24 hrs under dark condition by propidium iodide staining based flow cytometry. The format is cell-based. To be noted: a549, 24 h. Put shortly: (§1)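 Cells exposed 1 h to compound (5-50 µM; vehicle 0.1% DMSO), washed, then irradiated (0.77 mW/cm²) for 0, 30 or 80 min; after serum addition kept 24 h. PI/RNase A staining in hypotonic 0.1% citrate-0.1% Triton X-100, 30 min, 37 °C; sub-G1 peak by flow cytometry, debris gated out, ≥2×10^4 cells; five replicates, mean ± SEM.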

Series [12] can be described thus: Drug uptake in human L-132 cells assessed as mean fluorescence intensity at 2.5 uM after 2 hrs by flow cytometry (reference value: 4.6 +/- 1.2). The format is ADME, cell-based. To be noted: l132, 2 h.
The nature of series [13]: Drug uptake in mitochondria of human A549 cells at 100 nM measured up to 4 hrs by Mito-Tracker green staining based confocal microscopy. Type of series: ADME. To be noted: a549, 4 h, 0.1 µM. Put shortly: (§2)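 Overnight-seeded A549 cells loaded with dye (100 nM), incubation periods 0.5-4 h tested, then ER-Tracker Green (500 nM) or MitoTracker Green (100 nM) for 30 min at 37 °C; washed, confocal imaging: trackers ex 488/em 500-530 nm, dye ex 543/em 560-640 nm; overlap of images judged.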

For series [14], the system named is A549. The series is described as follows: Induction of apoptosis in human A549 cells assessed as pro-caspase 3 level at 2.5 uM preincubated for 1 hr followed by 0.77 mW/cm2 white light irradiation for 80 mins measured after 8 hrs by immunoblot analysis relative to control. The format is functional. Put shortly:
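Whole-cell extracts from A549 cells (1×10^6) treated with 0 or 2.5 µM compound, photo-exposed 80 min, lysed in Tris pH 7.4/NaCl/EDTA/Triton with protease inhibitors; 30 µg protein on 12% SDS-PAGE, nitrocellulose, milk block, caspase-3 antibody overnight 4 °C, HRP secondary, chemiluminescence; band ratio to normal control (=1) after loading-control normalisation.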

A short description of series [15]: Cytotoxicity against human L-132 cells assessed as reduction in cell viability at 50 uM under dark condition by MTT assay. To be noted: l132, 50 µM. Type of series: toxicity, cell-based.
Series [16] is described as follows: Drug uptake in cytoplasm of human A549 cells at 1 uM after 0.25 to 3 hrs by Hoechst 33342 staining based fluorescence microscopy. Type of series: ADME, cell-based. Particulars: a549, 1 µM. Put shortly:
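A549 cells on coverslips loaded with dyes (1 µM) for 0.25, 0.5, 1, 2 or 3 h at 37 °C, washed, counterstained with Hoechst 33342 (10 µM), mounted in 70% glycerol; red dye and blue nuclear fluorescence imaged by fluorescence microscopy (40×) and overlaid.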

Series [17] can be described thus: Drug uptake in human A549 cells assessed as mean fluorescence intensity at 2.5 uM after 2 hrs by flow cytometry (reference value: 5.4 +/- 1.5). The format is ADME, cell-based. Particulars: a549, 2 h.
The nature of series [18]: Toxicity in human A549 cells assessed as alteration in cell morphology at 100 nM measured up to 4 hrs in dark by confocal microscopy. Type of series: cell-based. To be noted: a549, 4 h, 0.1 µM.
The nature of series [19]: Drug uptake in endoplasmic reticulum of human A549 cells at 100 nM measured up to 4 hrs by ER-Tracker green staining based confocal microscopy. Type of series: ADME, cell-based. To be noted: a549, 4 h, 0.1 µM. The procedure, abridged:
as §2

The nature of series [20]: Photocytotoxicity against human A549 cells assessed as decrease in cell viability preincubated for 1 hr followed by 0.77 mW/cm2 white light irradiation for 80 mins measured after 24 hrs by MTT assay. Particulars: A549, light or radiation study. The format is functional, cell-based. The procedure, abridged:
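IC50 from MTT: A549 cells (1×10^4/well) given graded compound concentrations 1 h in serum-free DMEM (vehicle ≤0.1% DMSO), washed, photo-exposed 80 min at 0.77 mW/cm², regular medium 24 h; MTT 0.5 mg/mL 6 h, A550; viability relative to vehicle control; four replicates, three experiments, mean ± SEM.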

For series [21], the system named is A549. The series is described as follows: Induction of apoptosis in human A549 cells assessed as accumulation at subG1 phase at 5 to 50 uM preincubated for 1 hr followed by 0.77 mW/cm2 white light irradiation for 30 mins measured after 24 hrs by propidium iodide staining based flow cytometry relative to control. The format is functional. Put shortly: as §1

As to `CCC1=C(C)C2=C(C)c3c(C)c(CC)c(C)n3[B-](F)(F)[N+]2=C1/C=C/c1ccc(O[C@H]2O[C@H](CO)[C@@H](O)[C@H](O)[C@H]2O)cc1`, the Flu intensity in series [1] is 49.4 to 58.4; in [2], 56.8; in series [5], 41.6 to 52.5; in series [6], 46.7; in series [12] it was 63.5; in series [17], 95.3 to 98.5. Besides, the Activity entry is “Non-Toxic” in [3]; 68.8% in series [4]; 46.5% in series [7]; 5 to 7% in series [8]; “Non-Toxic” in [11]; “Non-Toxic” in [15]. The Activity result in series [18] is listed as “Non-Toxic”. Besides, the result in the series with A549 [9] and in the series on A549 [10] was Active. The Drug uptake entry in series [13], in [16] and in series [19] was “Active” each time. The “fold change (FC)” value is recorded as 0.8 with A549 [14] and 2.8 - 3.3 in the series on A549 [21]. Also, the IC50 in series [20] was 2700 nM.
